# Sampled rows, rich in hits. Any-hit rate of the full collection: about 2.5%.
# H9c2 TAG inh: triacylglycerol accumulation inhibition. H9c2 cells, Nile Red lipid (TAG) fluorescence; cells loaded with 200 µM oleic acid. inhibition, % at 12.5 µM. actives 0.66% (n = 230,000);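 active = pattern-corrected inhibition of lipid staining of at least 50% with the nuclear-stain viability signal not falling by more than 50%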
# SR-BI uptake up: enhances SR-BI lipid uptake from DiI-HDL; activation, % at 12.5 µM; actives 0.096% (n = 320,000); CHO ldlA[mSR-BI] cells, DiI-HDL uptake fluorescence, 3 h; 100 = double the neutral-control signal;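 active = mean replicate activation of at least 60% and every replicate at or above 60%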
#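 Assay system: LDL receptor-deficient CHO ldlA cells overexpressing murine SR-BI / Medium: BSA-supplemented, HEPES-buffered Ham's F12, pH 7.4 / Probe or stimulus: DiI-labelled HDL at 10 µg/mL final / Timing: compound with DiI-HDL co-incubation, 3 h at 37 °C / Technique: bottom-read cell fluorescence after medium removal, ex 550/em 595 nm / Measure: HDL uptake via cellular fluorescence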
# SMARCA2 act: increases SMARCA2 function in MMTV reporter cells | AID 652017 | activation, % at 9.1 µM | actives 1% (n = 370,000) | MG213 cells, MMTV-luciferase reporter, dexamethasone, overnight; in the data active = activation above about 7.8%
# SR-BI HDL uptake: inhibitors of mouse SR-BI mediated HDL lipid uptake; ldlA[mSR-BI] CHO cells, DiI-HDL uptake fluorescence, 3 h; inhibition, % at 12.5 µM; actives 0.96% (n = 320,000); AID 488896;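 active = mean replicate inhibition of at least 70% and a set share of replicates each scoring 70 or more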
# Vif inh: blocks HIV Vif function | actives 0.35% (n = 340,000) | inhibition, % at 7.49 µM | HEK293T cells, Vif self-association by quenched fluorescence, imaging, 24 h; in the data active = inhibition above about 50%, passing the limit was not always enough
# Hits are given with their value; n = inactive; x = no result shown.
SMILES,H9c2 TAG inh,SR-BI uptake up,SMARCA2 act,SR-BI HDL uptake,Vif inh
COc1ccc(Cl)cc1NC(=S)N1CCN(C(=O)C2CCCO2)CC1 (stereo unspecified),n,n,n,n,n
CC1CCC(C(C)C)C(OC(=O)Cn2c(-c3ccc(Br)cc3)[n+](C)c3ccccc32)C1 (stereo unspecified),89,n,n,n,n
N=c1c(-c2nc3ccccc3[nH]2)cc(C(=O)c2ccco2)nn1-c1ccccc1,x,n,n,73,n
CCOCC(O)CNc1ccccc1 (stereo unspecified),x,n,n,n,n
C[C@@H]1CN([C@@H](C)CO)C(=O)CCCn2cc(nn2)CO[C@H]1CN(C)C(=O)Nc1ccc2c(c1)OCCO2,x,x,n,x,x
CCOC(=O)N1CCN(C(=O)Cn2nc(C)n3nc(-c4ccc(OC)cc4)cc3c2=O)CC1,x,n,n,n,n
COc1ccccc1NC(=O)C/C(N)=N/OCC(=O)Nc1cccc(Cl)c1,n,n,n,n,n
COc1cc(/C=C(\C#N)C(=O)Nc2ccc(SC(F)F)cc2)cc(OC)c1OC,x,n,n,86,n
COc1cccc(C(=O)/C=C2\Sc3ccccc3N2C)c1,n,n,n,83,n
CC(=O)Nc1cccc(OCC(=O)Nc2cccc(S(=O)(=O)N3CCCC3)c2)c1,n,449,n,n,n
CC(C)=CC(=O)Nc1nnc(C)s1,x,n,n,n,x
COc1cc(-c2cc(C(=O)Nc3ccc(O)cc3)c3ccccc3n2)cc(OC)c1OC,n,x,n,x,n
COP(=O)(O)[C@@H](CC(C)C)NC(=O)OCc1ccccc1,x,x,n,x,x
Cc1c(Cl)cccc1NC(=O)CC(C(=O)O)C1CCCO1 (stereo unspecified),x,n,n,n,98
CCOC(=O)[C@]12CCCC=C1N(Cc1ccc(OC)cc1)C(=O)[C@@H]2CC(=O)NCCc1ccccc1OC,x,x,n,x,x
COc1cccc(CNc2nc3cc(C(C)=C(C)C)sc3c(=O)n2C)c1,n,x,n,x,x
O=Nc1ccccn1,x,x,n,x,x
CCN1CCN(Cc2ccc(NC(=O)c3cc(NC(=O)c4cc(-c5ccc(OC)cc5)n[nH]4)cc(OC)c3)cc2C(F)(F)F)CC1,69,n,n,n,n
Cc1nc2cc3ccccc3cc2s1,n,n,n,n,n
O=S1(=O)c2ccc(N3CCC[C@@H]3CO)cc2O[C@@H]2CCN1C2,x,x,n,x,x
CCCC(C)C(=O)Nc1nc(C)c(-c2csc(Nc3ccc(Cl)cc3)n2)s1 (stereo unspecified),n,n,n,84.7,n
C=C1C(=O)[C@]23C[C@H]1CC[C@H]2[C@]1(C)[C@@H](OC(C)=O)CC[C@@](C)(C(=O)O)[C@H]1C[C@@H]3OC(C)=O,x,x,7.9,x,x
CC(C)(C)OC(=O)N[C@H](Cc1ccccc1)C(=O)N1CCC[C@@H]1C(=O)O,x,n,n,n,n
CN1CCN(c2ccccc2NC(=O)c2ccc([N+](=O)[O-])o2)CC1,54,n,x,n,n
Cc1onc(-c2ccccc2)c1C(=O)NC(=S)NNC(=O)c1ccc(O)cc1O,x,n,n,85,n
SMILES,H9c2 TAG inh,SR-BI uptake up,SMARCA2 act,SR-BI HDL uptake,Vif inh
O=C(O)c1ccc(/C=C/c2nc3ccccc3c(=O)[nH]2)cc1,x,n,n,n,n
C/C(=N\NC(N)=S)c1ccc(Cl)s1,x,n,n,79,n
CC(=O)c1cccc(NC(=O)NNC(=O)c2ccc3ccccc3c2)c1,n,n,n,n,x
O=C(COC(=O)COc1ccccc1)NCCC1=CCCCC1,n,73,n,n,n
Cc1ccc(C(=O)Nc2cccc(NC(=O)c3cccnc3)c2)cc1,x,x,n,x,n
CN1CCN(CC#Cc2ccccc2)CC1CCO (stereo unspecified),n,n,n,n,n
Fc1ccc(C2=NN(c3ccccc3)C(c3ccco3)C2)cc1 (stereo unspecified),n,n,n,n,n
CCOc1ccc2nc(N3C(=O)C(O)=C(C(=O)c4ccco4)C3c3ccco3)sc2c1 (stereo unspecified),n,n,7.9,n,n
